Assay results published in PMC3822768 (Bioorganic & medicinal chemistry, 2013).

Key:
Type in all cases: cell-based, Human
cancer cell lines = test: MTT growth inhibition assay, summary over the cancer cell line panel; conditions: 48 h; for cytotoxicity against the cancer cell lines: MTT
[1] = test system: cyclin B1, CDK1, caspase 3 in H460 cells; test: Western blot of cyclin B1, CDK1 and caspase 3, H460; conditions: H460, 24 h
Summary of the method: (§1)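 Cells grown in RPMI-1640 with 10% FBS at 37 °C, 5% CO₂, then treated with test compound at graded concentrations for 24 h. Harvested cells lysed on ice for 30 min and spun at 12,000 g for 20 min. Protein quantified by Bradford, denatured in Tris-HCl pH 6.8/DTT/SDS loading buffer, run on 10% SDS-PAGE and transferred to nitrocellulose. Detection by chemiluminescence, with β-actin as loading control.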

H460 cells [2] = test: Cell cycle analysis by propidium iodide staining and flow cytometry, H460; conditions: H460, 1.0, 2.5, 5.0 µM, 24 h
Summary of the method: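 After 24 h exposure to test compound at 1.0, 2.5 or 5.0 µM, H460 cells were washed in PBS and fixed overnight in 70% ice-cold ethanol at −20 °C. They were then stained in the dark for 30 min with 0.1% Triton X-100, 0.2 mg/mL RNase and 20 µg/mL propidium iodide. DNA content was measured by flow cytometry and histograms were modelled for phase distribution.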

HL-60 cells = test: Hoechst 33258 staining; conditions: HL-60, 0.25-1.0 µM, 24 h
Summary of the method: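 HL-60 cells seeded at 1×10⁵ per well and incubated 24 h with test compound at 0.25, 0.5 and 1.0 µM. After phase-contrast imaging, nuclei stained with Hoechst 33258 (5 µg/mL, 10 min), washed twice with PBS and fixed in 4% PFA/PBS for 10 min at 25 °C. Apoptotic chromatin condensation or fragmentation assessed; fluorescence at ex 365/em 460 nm.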

[3] = test system: cyclin B1, CDK1, caspase 3 in HL-60 cells; test: Western blot of cyclin B1, CDK1 and caspase 3, HL-60; conditions: HL-60, 24 h
Summary of the method: as §1

H460 cells [4] = test: Hoechst 33258 staining; conditions: H460, 1.0-5.0 µM, 24 h
Summary of the method: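 H460 cells plated at 5×10⁴ per well and exposed to test compound at 1.0, 2.5 and 5.0 µM for 24 h. Cells photographed under phase contrast, then stained with 5 µg/mL Hoechst 33258 for 10 min, washed twice in PBS and fixed in 4% PFA/PBS for 10 min at 25 °C. Nuclei scored for chromatin condensation or fragmentation; fluorescence read at ex 365/em 460 nm.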

O=c1cc(-c2cccc(F)c2)c2cc3c(cc2[nH]1)OCO3 [Compound 12m, 4-(3-Fluorophenyl)-6,7-methylenedioxyquinolin-2(1H)-one]
cytotoxicity against the cancer cell lines (cancer cell lines): weak cytotoxicity

COc1cc(-c2cc(=O)[nH]c3cc4c(cc23)OCO4)cc(OC)c1OC [Compound 12k, 6,7-Methylenedioxy-4-(3,4,5-trimethoxyphenyl)quinolin-2(1H)-one]
IC50 (cancer cell lines; Homo sapiens, read-out: IC50 range over cancer cell lines): 0.93 to 7.6 µM

O=c1cc(-c2ccccc2F)c2cc3c(cc2[nH]1)OCO3 [Compound 12l, 4-(2-Fluorophenyl)-6,7-methylenedioxyquinolin-2(1H)-one]
cytotoxicity against the cancer cell lines (cancer cell lines): weak cytotoxicity

COc1ccc(-c2cc(=O)[nH]c3cc4c(cc23)OCO4)c(OC)c1 [Compound 12e, 6,7-Methylenedioxy-4-(2,4-dimethoxyphenyl)quinolin-2(1H)-one]
CDK1 protein expression level [1]: increased in a concentration-dependent manner | caspase 3 cleavage (17 kDa) [1]: induced caspase 3 cleavage | percentage of G2/M cells (H460 cells [2]): increased | apoptotic morphology by Hoechst 33258 staining (HL-60 cells): typical apoptotic characteristics | CDK1 protein expression level [3]: decreased in a concentration-dependent manner | caspase 3 cleavage (17 kDa) [3]: induced caspase 3 cleavage | cyclin B1 protein expression [3]: transient increase followed by a decrease | apoptotic morphology by Hoechst 33258 staining (H460 cells [4]): typical apoptotic characteristics

O=c1cc(-c2ccccc2)c2cc3c(cc2[nH]1)OCO3 [Compound 12a, 6,7-Methylenedioxy-4-phenylquinolin-2(1H)-one]
cytotoxicity against the cancer cell lines (cancer cell lines): poor cytotoxicity

O=c1cc(-c2ccc(F)cc2)c2cc3c(cc2[nH]1)OCO3 [Compound 12n, 4-(4-Fluorophenyl)-6,7-methylenedioxyquinolin-2(1H)-one]
cytotoxicity against the cancer cell lines (cancer cell lines): weak cytotoxicity
